GSH fluor = compound fluoresces at 488/530 nm on GSH beads | GSH beads flow cytometry, compound fluorescence 488/530 nm; active compounds read high | fluorescence (KMESF) at 10 µM | 190,000 tested, 0.25% active; in the data active = fluorescence above about 89;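 also: glutathione beads carrying GST-tagged Bcl family fusion proteins plus one bare bead set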
Avidin fluor = avidin bead compound fluorescence profile | Avidin beads, compound fluorescence 488/530 nm, flow cytometry; active compounds read high | fluorescence (KMESF) at 10 µM | 220,000 tested, 0.38% active; in the data active = fluorescence above about 47
L major viab = reduces viability of Leishmania major promastigotes; resazurin fluorescence viability; inhibition, % at 10 µM; 200,000 tested, 9% active;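 also: promastigotes grown with compound for 44 hours at 28 °C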
ABCG2 block = inhibitors of human ABCG2 transporter, ABCB1 counter-screen | IgMXP3 cells, JC-1 efflux, flow cytometry | inhibition, % at 6.6 µM | 190,000 tested, 0.1% active;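 active = inhibition above 80%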
Target sequence (Q9UNQ0 whole entry, looked up): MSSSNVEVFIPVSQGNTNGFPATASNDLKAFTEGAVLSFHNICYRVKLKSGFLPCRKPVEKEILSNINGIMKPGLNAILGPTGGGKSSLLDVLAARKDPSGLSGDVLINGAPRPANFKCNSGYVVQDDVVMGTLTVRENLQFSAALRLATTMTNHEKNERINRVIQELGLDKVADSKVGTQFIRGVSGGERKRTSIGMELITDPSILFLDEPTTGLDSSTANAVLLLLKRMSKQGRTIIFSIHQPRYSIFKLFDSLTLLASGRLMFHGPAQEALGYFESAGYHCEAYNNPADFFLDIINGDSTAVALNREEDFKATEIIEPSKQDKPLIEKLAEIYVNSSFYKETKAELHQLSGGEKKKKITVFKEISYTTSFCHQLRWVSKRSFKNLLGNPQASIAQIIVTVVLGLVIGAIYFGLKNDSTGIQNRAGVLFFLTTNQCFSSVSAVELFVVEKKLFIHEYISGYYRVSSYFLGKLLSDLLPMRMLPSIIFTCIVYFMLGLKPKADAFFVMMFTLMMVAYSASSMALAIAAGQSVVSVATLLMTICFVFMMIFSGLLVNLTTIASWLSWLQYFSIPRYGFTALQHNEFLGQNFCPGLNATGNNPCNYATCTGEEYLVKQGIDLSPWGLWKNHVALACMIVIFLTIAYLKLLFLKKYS
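Assay system – ABCG2 IgMXP3 and barcoded ABCB1 CCRF-Adr cell mix · Input – 3 million cells/mL in well · Reagent – JC-1 fluorescent substrate · Compound – single test compound dose, 6.6 µM final · Timing – 10 min exposure at 25 °C with rotation, no wash · Detection – flow cytometry of retained JC-1 fluorescence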
ABCB1 block = blocks JC-1 efflux by human ABCB1 transporter; AID 1326; P08183; inhibition, % at 6.6 µM; CCRF-Adr cells, flow cytometry; 190,000 tested, 0.067% active; in the data active = inhibition above about 40%;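 also: higher value means more JC-1 retained so stronger ABCB1 efflux block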
PKD1 inh = PKD1 (human) kinase inhibition | Q15139 | inhibition, % (no concentration beside the values) | PKD1 kinase fluorescence polarization assay | 200,000 tested, 0.056% active
Of the large screens only hits and unclear results are named; the others gave an inactive call; ! = not confirmed by another sample. The full list was thinned out, with hits kept by preference. Rule as the data show it, unless noted: active = inhibition above about 50%; inactive = the rest.

CCC(Oc1ccccc1)C(=O)Nc1ccc(-c2nnc(-c3ccco3)o2)cc1 (stereo not given)	L major viab 94 (no result: ABCG2 block, ABCB1 block)
CC1CN(C(=O)Nc2ccc3snnc3c2)c2ccccc21 (stereo not given)	L major viab 51
COc1ccc(NC(=S)NC2CCCCC2)c(OC)c1	none
O=C(COC(=O)c1ccc(S(=O)(=O)NCc2ccco2)cc1)NC1CCCCC1	GSH fluor 268
COc1ccc(C(=O)/C=C/c2ccc(O)cc2)cc1	none
CC(C)c1cc(C(=O)NCCc2ccccc2)no1	none
O=C(CNc1cccc2ccccc12)N/N=C/c1ccc([N+](=O)[O-])o1	L major viab 99
CC[n+]1ccccc1/C=C/Nc1ccccc1	none
CCOC(=O)C1(CCc2ccccc2)CCN(Cc2ccc(OC)cc2)CC1	L major viab 84.6
Cc1cccc(NC(=O)C2CCCN(C(=O)Nc3ccccc3)C2)c1C (stereo not given)	none
COc1cc(/C=N/Nc2ccccc2[N+](=O)[O-])cc(OC)c1O	none
Cc1nnc(-c2cnn(-c3ccccc3)c2N)n1Cc1ccncc1	Avidin fluor 78
CCOC(=O)C1=C(c2ccccc2)N(C)C(=O)NC1c1ccc(OC(F)F)c(OC)c1 (stereo not given)	Avidin fluor 56
O=c1[nH]c(N2CCCCC2)nc2ncn(Cc3ccccc3)c12	none (no result: GSH fluor, L major viab, ABCG2 block, ABCB1 block, PKD1 inh)
c1csc(CNc2nc(-c3cccs3)nc3ccccc23)c1	L major viab 82.8
CC(c1ccccn1)N(Cc1ccco1)C(=S)Nc1cccc(F)c1 (stereo not given)	none
Cc1cc(N2CCC(C)CC2)nc(SCC(=O)c2ccccc2)n1	none
O=c1c2c3c(sc2n2c(=S)[nH]nc2n1Cc1ccccc1)CN(Cc1ccccc1)CC3	none (no result: GSH fluor, Avidin fluor, ABCG2 block, ABCB1 block)
CC(C)N1CCN(Cc2cccn2-c2nccs2)CC1CCO (stereo not given)	Avidin fluor 56
COc1ccccc1-c1cc(C(F)(F)F)nc(S(=O)(=O)CCCC(=O)NCc2ccc(F)cc2)n1	none
O=C(CCS(=O)(=O)c1ccccc1)Nc1cccc2c1C(=O)NC2=O	none
CCC(=O)NC(c1ccccc1)c1c(OC(C)=O)ccc2ccccc12 (stereo not given)	none
COc1cc([N+](=O)[O-])ccc1NC(=O)CSc1nc2ccccc2n1-c1ccccc1	L major viab 92
CCN1CCCC1CNCc1ccccc1OCc1ccc(F)cc1 (stereo not given)	L major viab 99.6
O=C(COc1ccccc1)NC1CCCc2ccccc21 (stereo not given)	L major viab 51
COc1ccc(O)c(/C=N/Nc2nc3ccccc3[nH]2)c1	L major viab 88
Cn1cc(CNCc2ccccc2OCC(O)CN2CCc3ccccc3C2)cn1 (stereo not given)	none
CCC(Cc1ccccc1)NC(=O)C1CCN(S(=O)(=O)c2c(C)noc2C)CC1 (stereo not given)	L major viab 92.3
CC(C)NC(=O)c1ccc2c(=O)n(C3CCCC3)c(=S)[nH]c2c1	none
O=C(NCCCN1CCCC1)c1cc2c(Cl)nc3ccccc3c2s1	L major viab 90
COC(C[C@@H](O)CC(=O)COCc1ccccc1)OC	none (no result: GSH fluor, L major viab, ABCG2 block, ABCB1 block, PKD1 inh)
O=C(Cc1ccc(S(=O)(=O)N2CCCC2)s1)Nc1nc2c(s1)CCCC2	L major viab 85
Cc1ccc(NC(=O)Cn2cnc3c(nnn3Cc3ccc(F)cc3)c2=O)cc1	none
CCOC(=O)c1c(C2CC2)csc1NC(=O)COC(=O)CCS(=O)(=O)c1ccc(C)cc1	none
O=C(Nc1ccccc1)Nc1ccccn1	Avidin fluor 68!
CCCCN(CC)CCCNC(=O)C1CCN(c2ncnc3c2sc2cccc(F)c23)CC1	L major viab 100.1
CCOc1ccc(-n2c(SCC(=O)NCc3ccco3)nc3c(c2=O)SCC3)cc1	none
CSc1ncccc1C(=O)Nc1nc2c(C)cccc2s1	L major viab 69.5
Cc1cc(C)c2c(N=NN3CCOCC3)[nH]nc2n1	none
S=C(Nc1ccc(Cl)cc1)c1nc2ccccc2s1	none
Cc1ccc(C2=NN(S(C)(=O)=O)C(c3cccs3)C2)cc1 (stereo not given)	none
Fc1cccc(NC(=S)N2CCCC2)c1	L major viab 63.3
Cc1[nH]n(-c2ccccc2)c(=O)c1C(C[N+](=O)[O-])c1ccc(Cl)cc1 (stereo not given)	none
CCN(CC)c1ccc2c(C)c(CO)c(=O)oc2c1	none
Nc1nc(SCCO)[nH]c(=O)c1NC(=O)c1ccccc1F	none
Cc1cnn(-c2cc(N/N=C/c3ccccc3Cl)ncn2)c1	none
CCc1ccc2c(c1)C(C)=CC(C)(C)N2	L major viab 66
COc1ccc(NC(=O)CSc2nnnn2C)cc1	none
COC(=O)c1ccc(C)c(-n2c(C)cc(C=O)c2C)c1	none
c1ccc(SCCOCCN2CCc3ccccc3C2)cc1	L major viab 89.8
C(=N\Nc1nc2ccccc2[nH]1)/c1cccs1	L major viab 98
C/C(=N/OCO/N=C(/C)c1ccc(F)cc1)c1ccc(F)cc1	none
CN(C)CCCN=Cc1c(O)n(Cc2ccc3c(c2)OCO3)c(=O)c2ccccc12	L major viab 98.3
CCc1ccc(N(C2C=CS(=O)(=O)C2)S(=O)(=O)c2ccccc2)cc1 (stereo not given)	L major viab 59
COc1ccc(/C=C/C(=O)NC2CCCCCCC2)cc1S(=O)(=O)N1CCOCC1	L major viab 88
CCCCN1C(=O)N(C)C2C1N(C)C(=O)N2CCCC (stereo not given)	GSH fluor 130
O=C(CSc1cc(Cl)ccc1Cl)NC1CCCc2ccccc21 (stereo not given)	L major viab 57
Cc1ccc(NC2=C(NC(=O)c3ccccc3)C(=O)c3ccccc3C2=O)cc1Cl	L major viab 98
CCN(CC)CCCNC(=O)CSc1nc2c(c(C(F)(F)F)n1)CCc1ccccc1-2	Avidin fluor 64, L major viab 60
Cc1ccccc1OCC(=O)NCC(=O)N/N=C/c1ccc(Br)o1	none (no result: ABCB1 block)
O=C(N/N=C/c1sc2ccccc2c1O)c1ccccc1	L major viab 97.9
CCOc1cc(CNC2CCCC2)cc(Cl)c1OCc1ccccc1	L major viab 96.9
O=[N+]([O-])c1ccc(NCCCNS(=O)(=O)c2ccccc2)c(Cl)c1	L major viab 64
O=C(CCl)N=c1sccn1Cc1ccccc1Cl	none (no result: GSH fluor, L major viab, ABCG2 block, ABCB1 block, PKD1 inh)
CCOC(=O)c1c(C(C)(C)C)oc2ccc(O)cc12	L major viab 100
Cc1ccc2c(C)nc(Nc3nc(CSc4nnnn4-c4ccccc4)cc(=O)[nH]3)nc2c1	none
